From ChEMBL document CHEMBL4024747, “Design, Synthesis, and Biological Activities of Vibsanin B Derivatives: A New Class of HSP90 C-Terminal Inhibitors” (J Med Chem, 2017)
Active and inactive are the calls of the source. The rule behind the calls is not given here.

Assays:
[1] = molecular target: Heat shock protein HSP 90-beta (Homo sapiens) (UniProt P08238); experiment: Inhibition of recombinant human Biotin-labeled N-terminal His/Avi-tagged HSP90beta C-terminal domain (527 to 724 residues) expressed in Escherichia coli interaction with GST-tagged Cyp40 at 1 to 100 uM after 30 mins by Alphascreen assay
Procedure, shortened: (§1)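 AlphaScreen assay: biotin-labelled HSP90β C-terminus (aa 527–724) mixed with GST-Cyp40 and compound (1–100 μM; novobiocin 500 μM) for 30 min at room temperature. Glutathione acceptor beads added for 30 min, then streptavidin donor beads for 10 min. Excitation at 680 nm, emission read at 520–620 nm; percent activity calculated against enzyme and background wells.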

[2] = molecular target: Heat shock protein HSP 90-beta (Homo sapiens) (UniProt P08238); experiment: Inhibition of recombinant human Biotin-labeled N-terminal His/Avi-tagged HSP90beta C-terminal domain (527 to 724 residues) expressed in Escherichia coli interaction with GST-tagged Cyp40 at 500 uM after 30 mins by Alphascreen assay; procedure, shortened: as §1
[3] = test system: MCF7; experiment: Antiproliferative activity against human MCF7 cells assessed as reduction in cell viability after 48 hrs by MTT assay; format: functional, cell-based; details: MCF7, 48 h
[4] = test system: MDA-MB-468; experiment: Antiproliferative activity against human MDA-MB-468 cells assessed as reduction in cell viability after 48 hrs by MTT assay; format: functional, cell-based; details: MDA-MB-468, 48 h
[5] = test system: SK-BR-3; experiment: Antiproliferative activity against human SKBR3 cells assessed as reduction in cell viability after 48 hrs by MTT assay; format: functional, cell-based; details: SK-BR-3, 48 h
[6] = molecular target: Heat shock protein HSP 90-alpha (Homo sapiens) (UniProt P07900); experiment: Inhibition of FITC-geldanamycin binding to human FLAG-tagged HSP90alpha N-terminal domain
[7] = molecular target: Heat shock protein HSP 90-beta (Homo sapiens) (UniProt P08238); experiment: Inhibition of FITC-geldanamycin binding to human FLAG-tagged HSP90beta N-terminal domain
[8] = test system: SMMC-7721; experiment: Antiproliferative activity against human SMMC7721 cells assessed as reduction in cell viability after 48 hrs by MTT assay; format: functional, cell-based; details: SMMC-7721, 48 h
[9] = test system: A549; experiment: Antiproliferative activity against human A549 cells assessed as reduction in cell viability after 48 hrs by MTT assay; format: functional, cell-based; details: A549, 48 h
[10] = test system: HL-60; experiment: Antiproliferative activity against human HL60 cells assessed as reduction in cell viability after 48 hrs by MTT assay; format: functional, cell-based; details: HL-60, 48 h
[11] = test system: SW480; experiment: Antiproliferative activity against human SW480 cells assessed as reduction in cell viability after 48 hrs by MTT assay; format: functional, cell-based; details: SW480, 48 h
[12] = organism: Oryctolagus cuniculus; experiment: Inhibition of HSP90 in rabbit reticulocyte lysate assessed as decrease in HSP90-dependant refolding of firefly luciferase at 10 uM after 30 mins by luciferase gene based assay
Procedure, shortened: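 Firefly luciferase heat-denatured at 41 °C for 10 min, then added with rabbit reticulocyte lysate to compounds at 10 μM. Renaturation at room temperature for 3 h; luciferin substrate added and luminescence read. Refolding expressed relative to DMSO; novobiocin at 500 μM as reference. Three independent experiments.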

[13] = test system: HepG2; experiment: Antiproliferative activity against human HepG2 cells assessed as reduction in cell viability after 48 hrs by MTT assay; format: functional, cell-based; details: HepG2, 48 h
[14] = test system: AGS; experiment: Antiproliferative activity against human AGS cells assessed as reduction in cell viability after 48 hrs by MTT assay; format: functional, cell-based
[15] = test system: Huh-7; experiment: Antiproliferative activity against human HuH7 cells assessed as reduction in cell viability after 48 hrs by MTT assay; format: functional, cell-based; details: Huh-7, 48 h
[16] = test system: HeLa; experiment: Antiproliferative activity against human HeLa cells assessed as reduction in cell viability after 48 hrs by MTT assay; format: functional, cell-based
[17] = test system: BT-474; experiment: Antiproliferative activity against human BT474 cells assessed as reduction in cell viability after 48 hrs by MTT assay; format: functional, cell-based; details: BT-474, 48 h
[18] = test system: BEAS-2B; experiment: Cytotoxicity against human BEAS2B cells assessed as reduction in cell viability after 48 hrs by MTT assay; format: cell-based
[19] = organism: Danio rerio; experiment: Toxicity in 3 days post fertilized zebrafish embryo assessed as changes in embryonic phenotypes at 4 to 16 uM after 12 hrs; details: in vivo
[20] = molecular target: Heat shock protein HSP 90-beta (Homo sapiens) (UniProt P08238); experiment: Inhibition of recombinant human Biotin-labeled N-terminal His/Avi-tagged HSP90beta C-terminal domain (527 to 724 residues) expressed in Escherichia coli interaction with GST-tagged Cyp40 at 100 uM after 30 mins by Alphascreen assay; procedure, shortened: as §1
[21] = molecular target: T1, Heat shock protein HSP90 (Homo sapiens) (UniProt P07900+P08238); experiment: Inhibition of HSP90 in human BT474 cells assessed as decrease in c-Raf protein expression at 1.25 to 5 uM after 24 hrs by Western blot analysis; format: cell-based
[22] = molecular target: T1, Heat shock protein HSP90 (Homo sapiens); experiment: Inhibition of HSP90 in human BT474 cells assessed as decrease in Her2 protein expression at 1.25 to 5 uM after 24 hrs by Western blot analysis; format: cell-based
Procedure, shortened: (§2)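 BT474 cells lysed directly in 2× Laemmli buffer; proteins resolved on 12% acrylamide gel and transferred to PVDF. Blocked overnight at 4 °C in 5% skim milk, then probed 1 h at room temperature with antibodies to HER2, pAkt, CDK4, HSP90, HSP70 and HSP27. Chemiluminescent detection with β-actin as loading control; run in triplicate.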

[23] = molecular target: T1, Heat shock protein HSP90 (Homo sapiens); experiment: Inhibition of HSP90 in human BT474 cells assessed as decrease in p-Akt expression at 1.25 to 5 uM after 24 hrs by Western blot analysis; format: cell-based; procedure, shortened: as §2
[24] = molecular target: T1, Heat shock protein HSP90 (Homo sapiens); experiment: Inhibition of HSP90 in human BT474 cells assessed as decrease in CDK4 protein expression at 1.25 to 5 uM after 24 hrs by Western blot analysis; format: cell-based; procedure, shortened: as §2
[25] = molecular target: T1, Heat shock protein HSP90 (Homo sapiens); experiment: Inhibition of HSP90 in human BT474 cells assessed as induction of HSP70 expression at 1.25 to 5 uM after 24 hrs by Western blot analysis; format: cell-based; procedure, shortened: as §2
[26] = molecular target: T1, Heat shock protein HSP90 (Homo sapiens); experiment: Inhibition of HSP90 in human BT474 cells assessed as induction of HSP27 expression at 1.25 to 5 uM after 24 hrs by Western blot analysis; format: cell-based; procedure, shortened: as §2
[27] = test system: BT-474; experiment: Cell cycle arrest in human BT474 cells assessed as accumulation at subG1 phase at 2.5 uM after 16 hrs by propidium iodide-staining based FACS analysis (reference value: 0.81%); format: functional
[28] = test system: BT-474; experiment: Cell cycle arrest in human BT474 cells assessed as accumulation at G0/G1 phase at 2.5 uM after 16 hrs by propidium iodide-staining based FACS analysis (reference value: 74.88%); format: functional
[29] = test system: BT-474; experiment: Cell cycle arrest in human BT474 cells assessed as accumulation at S phase at 2.5 uM after 16 hrs by propidium iodide-staining based FACS analysis (reference value: 8.52%); format: functional
[30] = test system: BT-474; experiment: Cell cycle arrest in human BT474 cells assessed as accumulation at G2/M phase at 2.5 uM after 16 hrs by propidium iodide-staining based FACS analysis (reference value: 15.79%); format: functional
[31] = test system: BT-474; experiment: Cell cycle arrest in human BT474 cells assessed as accumulation at subG1 phase at 5 uM after 16 hrs by propidium iodide-staining based FACS analysis (reference value: 0.81%); format: functional
[32] = test system: BT-474; experiment: Cell cycle arrest in human BT474 cells assessed as accumulation at G0/G1 phase at 5 uM after 16 hrs by propidium iodide-staining based FACS analysis (reference value: 74.88%); format: functional
[33] = test system: BT-474; experiment: Cell cycle arrest in human BT474 cells assessed as accumulation at S phase at 5 uM after 16 hrs by propidium iodide-staining based FACS analysis (reference value: 8.52%); format: functional
[34] = test system: BT-474; experiment: Cell cycle arrest in human BT474 cells assessed as accumulation at G2/M phase at 5 uM after 16 hrs by propidium iodide-staining based FACS analysis (reference value: 15.79%); format: functional
[35] = Half life of compound in toluene at 110 degreeC by HPLC analysis; format: physicochemical
Procedure, shortened: (§3)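 Thermostability in toluene at 110 °C or 60 °C followed by HPLC; half-life estimated.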

[36] = Drug metabolism in deionized water assessed as compound decomposition at 100 degreeC after 10 mins by HPLC analysis relative to control; format: physicochemical; details: read-out: Drug metabolism
Procedure, shortened: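 Thermostability determined by HPLC after heating in deionized water at 100 °C for 10 min; decomposition recorded in percent.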

[37] = Stability of compound in pH 7.4 PBS at 37 degreeC after 12 hrs by HPLC analysis; format: physicochemical; details: buffer, pH 7.4, 12 h
Procedure, shortened: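 Solution stability determined by HPLC after incubation in PBS pH 7.4 at 37 °C for 12 h.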

[38] = Stability of compound in DMSO at 4 degreeC after 4 weeks HPLC analysis; format: physicochemical; details: 672 h
[39] = Half life of compound in toluene at 60 degreeC by HPLC analysis; format: physicochemical; procedure, shortened: as §3
[40] = molecular target: Luciferin 4-monooxygenase (Photinus pyralis) (UniProt P08659); experiment: Inhibition of firefly luciferase activity using luciferin substrate at 10 uM after 30 mins by luminescence assay
Luciferin 4-monooxygenase (Photinus pyralis), sequence (P08659 whole entry): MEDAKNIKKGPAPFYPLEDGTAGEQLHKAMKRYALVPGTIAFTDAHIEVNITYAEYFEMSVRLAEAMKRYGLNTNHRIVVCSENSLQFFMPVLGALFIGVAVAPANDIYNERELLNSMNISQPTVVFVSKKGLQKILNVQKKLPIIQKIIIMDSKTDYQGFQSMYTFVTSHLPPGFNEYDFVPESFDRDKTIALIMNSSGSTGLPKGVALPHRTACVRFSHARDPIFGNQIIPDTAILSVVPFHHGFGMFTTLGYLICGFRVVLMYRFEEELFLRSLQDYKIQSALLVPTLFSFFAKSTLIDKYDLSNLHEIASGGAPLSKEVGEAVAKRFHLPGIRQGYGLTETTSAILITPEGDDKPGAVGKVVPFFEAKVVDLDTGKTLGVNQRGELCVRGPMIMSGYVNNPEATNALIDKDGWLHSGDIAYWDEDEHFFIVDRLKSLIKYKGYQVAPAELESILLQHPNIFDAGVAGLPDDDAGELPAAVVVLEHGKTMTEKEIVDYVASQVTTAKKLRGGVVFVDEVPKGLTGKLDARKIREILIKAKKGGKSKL

Heat shock protein HSP 90-beta (Homo sapiens), sequence (P08238 whole entry, the tested form may be a part): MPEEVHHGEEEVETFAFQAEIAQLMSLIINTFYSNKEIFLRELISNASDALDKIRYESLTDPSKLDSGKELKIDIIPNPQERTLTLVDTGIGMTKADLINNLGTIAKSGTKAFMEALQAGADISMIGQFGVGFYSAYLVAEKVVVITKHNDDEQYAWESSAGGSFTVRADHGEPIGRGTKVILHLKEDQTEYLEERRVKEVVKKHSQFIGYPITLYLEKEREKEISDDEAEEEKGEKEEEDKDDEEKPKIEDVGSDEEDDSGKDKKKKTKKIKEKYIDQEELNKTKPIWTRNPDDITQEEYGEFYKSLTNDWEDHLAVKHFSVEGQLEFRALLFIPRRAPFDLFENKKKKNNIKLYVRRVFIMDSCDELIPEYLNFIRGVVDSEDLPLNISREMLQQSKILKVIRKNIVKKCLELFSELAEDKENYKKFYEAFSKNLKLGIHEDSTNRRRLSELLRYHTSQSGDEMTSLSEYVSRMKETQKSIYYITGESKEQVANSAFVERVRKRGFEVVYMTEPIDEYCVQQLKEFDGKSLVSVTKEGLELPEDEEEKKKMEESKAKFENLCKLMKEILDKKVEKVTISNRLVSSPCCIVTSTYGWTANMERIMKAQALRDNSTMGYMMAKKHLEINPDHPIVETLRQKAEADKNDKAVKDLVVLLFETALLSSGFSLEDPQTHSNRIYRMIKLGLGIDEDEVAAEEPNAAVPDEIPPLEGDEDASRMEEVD

**Q.** Which inhibition [1] does the source give for `CO[C@@H]1[C@@H](OC(N)=O)[C@@H](O)[C@H](Oc2ccc3c(O)c(NC(=O)c4ccc(O)c(CC=C(C)C)c4)c(=O)oc3c2C)OC1(C)C` here?
**A.** Active

**Q.** And the inhibition [2]?
**A.** Active

**Q.** For `CC(C)=CCC[C@]1(C)/C=C/[C@@H](OC(=O)C=C(C)C)[C@](C)(O)/C=C/C(=O)/C(CN2CCN(C)CC2)=C\C1`, which IC50 [3] is on record?
**A.** 550 nM

**Q.** And the IC50 [4]?
**A.** 760 nM

**Q.** And the IC50 [5]?
**A.** 1120 nM

**Q.** And the inhibition [1]?
**A.** Active

**Q.** What about the inhibition [6] of the same compound?
**A.** inactive

**Q.** What about the inhibition [7] of the same compound?
**A.** inactive

**Q.** And the IC50 [8]?
**A.** 2940 nM

**Q.** What about the IC50 [9] of the same compound?
**A.** 940 nM

**Q.** What about the IC50 [10] of the same compound?
**A.** 840 nM

**Q.** And the IC50 [11]?
**A.** 800 nM

**Q.** And the inhibition [12]?
**A.** Active

**Q.** What about the IC50 [13] of the same compound?
**A.** 2260 nM

**Q.** What about the IC50 [14] of the same compound?
**A.** 860 nM

**Q.** And the IC50 [15]?
**A.** 860 nM

**Q.** And the IC50 [16]?
**A.** 590 nM

**Q.** What about the IC50 [17] of the same compound?
**A.** 2640 nM

**Q.** And the IC50 [18]?
**A.** 2840 nM

**Q.** And the Activity [19]?
**A.** Non-Toxic

**Q.** What about the inhibition [20] of the same compound?
**A.** Active

**Q.** What about the inhibition [21] of the same compound?
**A.** Active

**Q.** And the inhibition [22]?
**A.** Active

**Q.** What about the inhibition [23] of the same compound?
**A.** Active

**Q.** And the inhibition [24]?
**A.** Active

**Q.** And the inhibition [25]?
**A.** Active

**Q.** And the inhibition [26]?
**A.** Active

**Q.** And the Activity [27]?
**A.** 2.03%

**Q.** What about the Activity [28] of the same compound?
**A.** 73.18%

**Q.** What about the Activity [29] of the same compound?
**A.** 5.3%

**Q.** And the Activity [30]?
**A.** 19.49%

**Q.** What about the Activity [31] of the same compound?
**A.** 4.18%

**Q.** What about the Activity [32] of the same compound?
**A.** 61.89%

**Q.** And the Activity [33]?
**A.** 8.33%

**Q.** What about the Activity [34] of the same compound?
**A.** 25.6%

**Q.** And the half-life [35]?
**A.** 5 min

**Q.** What about the degraded at 10 min [36] of the same compound?
**A.** 2.3%

**Q.** And the Stability [37]?
**A.** Stable

**Q.** What about the Stability [38] of the same compound?
**A.** Stable

**Q.** And the half-life [39]?
**A.** 20 min

**Q.** What about the inhibition [40] of the same compound?
**A.** inactive
